The source of these data is ChEMBL document CHEMBL1649098 (ACS Med Chem Lett, 2011).

Test [1] deals with T1, Fatty-acid amide hydrolase 1 (Rattus norvegicus) (UniProt P97612).
T1 sequence (whole entry): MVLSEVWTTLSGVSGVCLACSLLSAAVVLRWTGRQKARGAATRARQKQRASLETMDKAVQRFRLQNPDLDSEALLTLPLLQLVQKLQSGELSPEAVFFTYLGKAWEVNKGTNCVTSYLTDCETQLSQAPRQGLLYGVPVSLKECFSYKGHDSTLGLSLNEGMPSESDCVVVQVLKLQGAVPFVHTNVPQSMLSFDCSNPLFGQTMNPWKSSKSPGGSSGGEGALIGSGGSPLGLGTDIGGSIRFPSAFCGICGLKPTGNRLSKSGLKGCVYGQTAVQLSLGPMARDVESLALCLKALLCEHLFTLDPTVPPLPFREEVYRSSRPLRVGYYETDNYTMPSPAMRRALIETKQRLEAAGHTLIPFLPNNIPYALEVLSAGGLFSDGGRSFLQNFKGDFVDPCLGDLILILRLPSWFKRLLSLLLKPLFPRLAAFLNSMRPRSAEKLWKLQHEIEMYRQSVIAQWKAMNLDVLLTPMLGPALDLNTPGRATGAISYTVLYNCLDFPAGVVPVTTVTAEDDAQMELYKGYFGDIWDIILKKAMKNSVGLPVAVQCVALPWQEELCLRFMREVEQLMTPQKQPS
In words: Irreversible inhibition of His-tagged rat FAAH N-terminal transmembrane-deleted truncated form expressed in Escherichia coli assessed as ratio of Kinact to Ki by GDH-coupled FAAH assay. The procedure, abridged:
(§1)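 Irreversible potency was measured as the second-order rate constant kinact/Ki in an enzyme-coupled FAAH assay (human or rat enzyme). Values are the average of at least two independent determinations ±SD.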

Test [2] concerns the target T2, Fatty-acid amide hydrolase 1 (Homo sapiens) (UniProt O00519).
T2 sequence (whole entry): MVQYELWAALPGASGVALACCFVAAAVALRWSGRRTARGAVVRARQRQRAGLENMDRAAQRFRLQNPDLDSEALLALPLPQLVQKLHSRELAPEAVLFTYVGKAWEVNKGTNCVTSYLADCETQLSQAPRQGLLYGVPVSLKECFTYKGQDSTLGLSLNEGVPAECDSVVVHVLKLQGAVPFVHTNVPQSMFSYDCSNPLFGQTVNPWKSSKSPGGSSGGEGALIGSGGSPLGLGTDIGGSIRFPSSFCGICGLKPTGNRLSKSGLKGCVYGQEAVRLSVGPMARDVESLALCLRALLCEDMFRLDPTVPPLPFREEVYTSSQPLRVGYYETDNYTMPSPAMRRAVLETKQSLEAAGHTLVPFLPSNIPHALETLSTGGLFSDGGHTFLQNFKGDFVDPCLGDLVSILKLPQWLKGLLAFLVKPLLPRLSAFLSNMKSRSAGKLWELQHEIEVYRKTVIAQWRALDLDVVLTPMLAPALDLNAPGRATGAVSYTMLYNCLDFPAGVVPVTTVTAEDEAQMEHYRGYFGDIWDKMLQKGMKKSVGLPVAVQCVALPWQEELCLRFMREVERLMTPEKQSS
The test is described as follows: Irreversible inhibition of His-tagged human FAAH N-terminal transmembrane-deleted truncated form expressed in Escherichia coli assessed as ratio of Kinact to Ki by GDH-coupled FAAH assay. Summed up: as §1

For test [3], the species on record is Rattus norvegicus. The conditions noted are these: Sprague-Dawley, 10 mg/kg.
Test [4] deals with Rattus norvegicus. In words: Antihyperalgesic activity in orally dosed Sprague-Dawley rat model of complete Freund's adjuvant-induced inflammatory pain model assessed as reduction in mechanical allodynia measured 4 hrs post dose. Format: functional. Summed up: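 CFA was injected subcutaneously into the plantar surface of the rat hind paw. Oral dosing at 0.1-10 mg/kg began 5 days post-injection, once mechanical paw withdrawal threshold had fallen. Mechanical allodynia was read as paw withdrawal threshold 4 h after dosing. n=8 rats per group; significance versus vehicle-treated groups at p<0.05.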

The next test concerns the target Cytochrome P450 2D6 (Homo sapiens, UniProt P10635). In words: Inhibition of CYP2D6. Format: ADME. Summed up: (§2)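 CYP inhibition was tested in human liver microsomes with relevant probe substrates.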
In test [5] the target is T3, Cytochrome P450 3A4 (Homo sapiens, UniProt P08684). The test is described as follows: Inhibition of CYP3A4 uisng midazolam substrate. It is filed as ADME. Summed up:
as §2

The target in test [6] is T3, Cytochrome P450 3A4. In words: Inhibition of CYP3A4 uisng testosterone substrate. Format: ADME. Summed up: as §2
The target in test [7] is T2, Fatty-acid amide hydrolase 1 (Homo sapiens). The conditions noted are these: 10 uM.
Test [8] shares this target. The conditions noted are these: 100 uM.
The target of test [9] is T4, Fatty-acid amide hydrolase 1 (Mus musculus) (UniProt O08914).
T4 sequence (whole entry): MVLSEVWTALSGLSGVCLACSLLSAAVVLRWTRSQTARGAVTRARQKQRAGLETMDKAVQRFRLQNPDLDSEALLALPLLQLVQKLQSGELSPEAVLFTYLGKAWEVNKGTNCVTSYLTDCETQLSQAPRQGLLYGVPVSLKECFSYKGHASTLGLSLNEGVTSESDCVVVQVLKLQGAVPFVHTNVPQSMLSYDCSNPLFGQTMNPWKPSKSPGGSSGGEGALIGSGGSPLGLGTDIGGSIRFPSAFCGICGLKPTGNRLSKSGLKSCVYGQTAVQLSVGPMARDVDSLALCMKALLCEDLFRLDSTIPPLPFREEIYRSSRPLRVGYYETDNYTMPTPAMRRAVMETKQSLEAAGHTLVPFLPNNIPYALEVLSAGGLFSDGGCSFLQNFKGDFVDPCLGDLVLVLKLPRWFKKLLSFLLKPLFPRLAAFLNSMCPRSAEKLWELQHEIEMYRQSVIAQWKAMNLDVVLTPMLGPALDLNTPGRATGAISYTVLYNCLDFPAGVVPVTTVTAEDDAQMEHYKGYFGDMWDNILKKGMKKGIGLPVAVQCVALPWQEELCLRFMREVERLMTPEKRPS
The test is described as follows: Inhibition of FAAH in mouse brain membrane proteomes at 10 uM by competitive activity based protein profiling. Format: cell membranes. The procedure, abridged:
(§3)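 Competitive activity-based protein profiling used human and mouse brain membrane and soluble liver proteomes. Each was treated with compound at 10 or 100 μM or with DMSO, then labelled with FP-rhodamine. Serine hydrolases were resolved on fluorescent gels. Enzymes with reduced labelling intensity in the presence of inhibitor were scored as targets.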

Test [10] deals with T4, Fatty-acid amide hydrolase 1 (Mus musculus). The test is described as follows: Inhibition of FAAH in mouse brain membrane proteomes at 100 uM by competitive activity based protein profiling. It is filed as cell membranes. The procedure, abridged: as §3
The next test is filed under the species Homo sapiens. The test is described as follows: Inhibition of fluorophosphonate-reactive 55/65 kDa serine proteases in human liver soluble proteomes at 100 uM by competitive activity based protein profiling. The procedure, abridged:
(§4)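 Competitive activity-based protein profiling of human or mouse liver soluble proteome. Proteome was treated with inhibitor at 10 or 100 μM, or DMSO, then labelled with FP-rhodamine. Serine hydrolases were resolved on gel and read by fluorescent gel imaging. Bands with reduced labelling intensity in the presence of inhibitor were scored as targets.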

The species entered for a further test is Mus musculus. In words: Inhibition of fluorophosphonate-reactive 55/65 kDa serine proteases in mouse liver soluble proteomes at 100 uM by competitive activity based protein profiling. The procedure, abridged:
as §4

Calls of active or inactive are those of the source.

Sequence of Cytochrome P450 2D6 (P10635 whole entry): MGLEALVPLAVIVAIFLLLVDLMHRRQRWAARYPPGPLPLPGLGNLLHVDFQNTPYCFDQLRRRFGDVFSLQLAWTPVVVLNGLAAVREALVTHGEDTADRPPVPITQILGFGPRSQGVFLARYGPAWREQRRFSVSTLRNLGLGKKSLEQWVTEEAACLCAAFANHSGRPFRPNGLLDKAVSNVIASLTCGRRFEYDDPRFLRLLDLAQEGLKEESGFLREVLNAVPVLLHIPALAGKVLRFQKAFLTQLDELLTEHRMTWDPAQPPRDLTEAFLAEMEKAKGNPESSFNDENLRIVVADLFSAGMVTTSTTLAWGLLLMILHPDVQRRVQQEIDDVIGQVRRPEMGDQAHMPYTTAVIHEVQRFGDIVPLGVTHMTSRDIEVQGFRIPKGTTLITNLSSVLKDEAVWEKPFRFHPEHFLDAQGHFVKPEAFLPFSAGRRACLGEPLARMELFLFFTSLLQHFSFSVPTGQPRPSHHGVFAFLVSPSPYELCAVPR
T3 sequence (P08684 whole entry): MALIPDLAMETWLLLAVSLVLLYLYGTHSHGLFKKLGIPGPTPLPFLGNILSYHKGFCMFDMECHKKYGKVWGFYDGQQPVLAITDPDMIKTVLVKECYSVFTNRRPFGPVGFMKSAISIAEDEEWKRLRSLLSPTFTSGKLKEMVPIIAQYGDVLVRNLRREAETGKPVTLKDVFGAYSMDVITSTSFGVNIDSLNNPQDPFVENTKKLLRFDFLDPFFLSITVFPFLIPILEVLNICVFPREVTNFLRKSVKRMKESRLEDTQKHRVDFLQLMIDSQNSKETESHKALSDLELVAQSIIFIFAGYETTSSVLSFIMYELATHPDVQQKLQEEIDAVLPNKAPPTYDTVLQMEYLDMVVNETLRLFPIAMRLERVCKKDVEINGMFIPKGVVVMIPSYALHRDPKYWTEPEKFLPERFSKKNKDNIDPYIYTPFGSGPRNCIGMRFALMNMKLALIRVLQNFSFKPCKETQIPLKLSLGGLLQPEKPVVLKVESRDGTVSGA

For `O=C(Nc1noc2ccccc12)N1CCC(=Cc2cccc(Oc3ccc(C(F)(F)F)cn3)c2)CC1`, the Ratio in test [1] was found to be 30200 M⁻¹ s⁻¹; in test [2] it was 3930 M⁻¹ s⁻¹.

Consider `O=C(Nc1cccnc1)N1CC/C(=C/c2cccc(Oc3ccc(C(F)(F)F)cn3)c2)C1`, for which the Ratio in [2] was under 16 M⁻¹ s⁻¹.

For `Cc1noc(NC(=O)N2CCC(=Cc3cccc(Oc4ccc(C(F)(F)F)cn4)c3)CC2)c1C`, the Ratio turned out to be 54400 M⁻¹ s⁻¹ in [1] and 7990 M⁻¹ s⁻¹ in [2].

As for `O=C(Nc1ccccc1)N1CCC(=Cc2cccc(Oc3ccc(C(F)(F)F)cn3)c2)CC1`, the Ratio in [1] is 584 M⁻¹ s⁻¹; in [2], 4800 M⁻¹ s⁻¹.

With `O=C(Nc1ccccn1)N1CCC(=Cc2cccc(Oc3ccc(C(F)(F)F)cn3)c2)CC1`, the Ratio in test [1] came out at 563 M⁻¹ s⁻¹; in test [2] it was 6090 M⁻¹ s⁻¹.

`COc1ccc(NC(=O)N2CCC(=Cc3cccc(Oc4ccc(C(F)(F)F)cn4)c3)CC2)cn1`: the Ratio in test [1] turned out to be 11400 M⁻¹ s⁻¹; in test [2] it was 16000 M⁻¹ s⁻¹.

As for `COc1ccc2cc([C@H](C)C(=O)O)ccc2c1`, the inhibition result in the test filed under Rattus norvegicus [3] was “Active”.

For `O=C(Nc1cccnc1)N1CC/C(=C\c2cccc(Oc3ccc(C(F)(F)F)cn3)c2)C1`, the Ratio in test [2] is 144 M⁻¹ s⁻¹.

With `O=C(Nc1cccnc1)N1CCC/C(=C/c2cccc(Oc3ccc(C(F)(F)F)cn3)c2)C1`, the Ratio was found to be 22 M⁻¹ s⁻¹ in test [1] and 35 M⁻¹ s⁻¹ in [2].

With `O=C(Nc1cccnc1)N1CCC(Cc2cccc(Oc3ccc(C(F)(F)F)cn3)c2)CC1`, the MED in the test on Rattus norvegicus [4] came to 3 mg/kg.

Turning to `Cc1ccnc(Oc2cccc(C=C3CCN(C(=O)Nc4cccnn4)CC3)c2)c1`, in test [2], the Ratio was determined as 1580 M⁻¹ s⁻¹.

Take `O=C(Nc1cccnn1)N1CCC(=Cc2cccc(Oc3ccc(C(F)(F)F)nc3)c2)CC1`: the figures for the Ratio in test [1] and in test [2] were 2020 M⁻¹ s⁻¹ and 26600 M⁻¹ s⁻¹, respectively.

Regarding `O=C(Nc1cccnc1)N1CCC(Cc2cccc(Oc3ccc(C(F)(F)F)cn3)c2)C1` (centres undefined), the Ratio in [2] was found to be 88 M⁻¹ s⁻¹.

Consider `O=C(Nc1cccnc1)N1CCC/C(=C\c2cccc(Oc3ccc(C(F)(F)F)cn3)c2)C1`, for which the Ratio in test [1] was 233 M⁻¹ s⁻¹; in [2], 1150 M⁻¹ s⁻¹.

Turning to `Cc1ccc(Oc2cccc(C=C3CCN(C(=O)Nc4cccnn4)CC3)c2)nc1`, the Ratio in [1] was found to be 5530 M⁻¹ s⁻¹; in [2], 21500 M⁻¹ s⁻¹.

With `O=C(Nc1cccnn1)N1CCC(=Cc2cccc(Oc3ccccc3)c2)CC1`, the Ratio in test [1] amounted to 1900 M⁻¹ s⁻¹; in test [2], 1530 M⁻¹ s⁻¹.

In the case of `O=C(Nc1cccnc1)N1CC(=Cc2cccc(Oc3ccc(C(F)(F)F)cn3)c2)C1`, the Ratio turned out to be 173 M⁻¹ s⁻¹ in test [1] and 298 M⁻¹ s⁻¹ in test [2].

Take `Cc1ccc(NC(=O)N2CCC(=Cc3cccc(Oc4ccc(C(F)(F)F)cn4)c3)CC2)cn1`: the figures for the IC50 against Cytochrome P450 2D6, against Cytochrome P450 3A4 [5] and against Cytochrome P450 3A4 [6] were 1.6 µM, 11.8 µM and 3 µM, respectively. The figures for the Ratio in test [1] and in test [2] were 5210 M⁻¹ s⁻¹ and 13100 M⁻¹ s⁻¹, respectively.

As to `Cc1cccnc1Oc1cccc(C=C2CCN(C(=O)Nc3cccnn3)CC2)c1`, the Ratio in test [1] was found to be 256 M⁻¹ s⁻¹; in [2] it was 2200 M⁻¹ s⁻¹.

With `Cc1cccc(Oc2cccc(C=C3CCN(C(=O)Nc4cccnn4)CC3)c2)n1`, the Ratio in test [1] was 586 M⁻¹ s⁻¹; in test [2], 1090 M⁻¹ s⁻¹.

On to `O=C(Nc1cnccn1)N1CCC(=Cc2cccc(Oc3ccc(C(F)(F)F)cn3)c2)CC1`, for which the results for the IC50 against Cytochrome P450 2D6, on Cytochrome P450 3A4 [5] and at Cytochrome P450 3A4 [6] were 25.1 µM, 30 µM and 23.5 µM, respectively. The Ratio was 23700 M⁻¹ s⁻¹ in test [1] and 42600 M⁻¹ s⁻¹ in test [2].

Regarding `O=C(Nc1cccnn1)N1CCC(=Cc2cccc(Oc3ccc(C4CC4)cn3)c2)CC1`, the Ratio was 46300 M⁻¹ s⁻¹ in [1] and 28800 M⁻¹ s⁻¹ in [2].

Take `CCOc1ccc(Oc2cccc(C=C3CCN(C(=O)Nc4cccnn4)CC3)c2)nc1`: the Ratio in [1] came out at 11700 M⁻¹ s⁻¹; in test [2], 9230 M⁻¹ s⁻¹.

On to `NC(=O)c1cccc(-c2cccc(OC(=O)NC3CCCCC3)c2)c1`, for which the inhibition entry (in [7]; in [8]; in [9]; in test [10]; in the test filed under Homo sapiens; in the test listed under Mus musculus) was “Active” each time.

Take `O=C(Nc1cccnn1)N1CCC(=Cc2cccc(Oc3ccc(C(F)(F)F)cc3)c2)CC1`: the Ratio in test [1] was found to be 22900 M⁻¹ s⁻¹; in test [2], 18900 M⁻¹ s⁻¹.

In the case of `O=C(Nc1cccnc1)N1CCC(=Cc2cccc(Oc3ccc(C(F)(F)F)cn3)c2)CC1`, the IC50 (usually the midpoint of a concentration-inhibition curve) against Cytochrome P450 2D6 was determined as 1.4 µM; at Cytochrome P450 3A4 [5] it was 4.3 µM; against Cytochrome P450 3A4 [6] it was 0.8 µM. For the same compound, the Ratio was 15100 M⁻¹ s⁻¹ in test [1] and 21600 M⁻¹ s⁻¹ in test [2].
